Assay results from ChEMBL document CHEMBL1125638, “Design and conformational analysis of several highly potent bradykinin receptor antagonists” (J Med Chem, 1991).

Columns and labels:
[1] = test system: SV-T2; experiment: Binding affinity for bradykinin receptor of SV-T2 fibroblasts; assay type: functional, cell-based; conditions: Mus musculus, read-out: pA2 (converted)
How it was run: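 Functional antagonism measured as pA2 against bradykinin-stimulated prostaglandin synthesis in SV-T2 fibroblasts, which express only B2 bradykinin receptors. Agonist activity was also checked in the same cells at concentrations up to 10 µM.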

[2] = Displacement of [3H]bradykinin from bradykinin receptor in guinea pig ileal membrane; assay type: cell membranes, Cavia porcellus
[3] = Displacement of [3H]bradykinin from bradykinin receptor of guinea pig ileal membrane; Inactive; set-up: species or system Cavia porcellus

SMILES | Ki [2] [nM] | Ki [3] | Kb [1] [nM]
NC(N)=NCCC[C@@H](N)C(=O)N[C@@H](CCCN=C(N)N)C(=O)N1CCC[C@H]1C(=O)N1C[C@@H](O)C[C@H]1C(=O)NCC(=O)N[C@@H](Cc1cccs1)C(=O)N[C@@H](CO)C(=O)N1Cc2ccccc2C[C@@H]1C(=O)N1C2CCCC2C[C@H]1C(=O)N[C@@H](CCCN=C(N)N)C(=O)O (stereo partly specified) | 0.176 | – | 0.398
NC(N)=NCCC[C@@H](N)C(=O)N[C@@H](CCCN=C(N)N)C(=O)N1CCC[C@H]1C(=O)N1C[C@@H](O)C[C@H]1C(=O)NCC(=O)N[C@@H](Cc1cccs1)C(=O)N[C@H]1CSSC[C@@H](C(=O)O)NC(=O)[C@H](CCCN=C(N)N)NC(=O)[C@H](Cc2ccccc2)NC(=O)[C@H]2Cc3ccccc3CN2C1=O | – | Not Active | –
NC(N)=NCCC[C@@H](N)C(=O)N[C@@H](CCCN=C(N)N)C(=O)N1CCC[C@H]1C(=O)N1C[C@@H](O)C[C@H]1C(=O)NCC(=O)N[C@@H](Cc1cccs1)C(=O)N[C@H]1CSSC[C@@H](C(=O)N[C@@H](CCCN=C(N)N)C(=O)O)NC(=O)[C@H](Cc2ccccc2)NC(=O)[C@@H](Cc2ccccc2)NC1=O | 876 | – | 3980
NC(N)=NCCC[C@@H](N)C(=O)N[C@@H](CCCN=C(N)N)C(=O)N1CCC[C@H]1C(=O)N1C[C@H](O)C[C@H]1C(=O)NCC(=O)N[C@@H](Cc1ccccc1)C(=O)N[C@@H](CO)C(=O)N[C@H](Cc1ccccc1)C(=O)N[C@@H](Cc1ccccc1)C(=O)N[C@@H](CCCN=C(N)N)C(=O)O | 26.8 | – | 6.31

Further lines, with some results ahead:

Ki [2] [nM] | Ki [3] | SMILES | Kb [1] [nM]
0.381 | – | NC(N)=NCCC[C@@H](N)C(=O)N[C@@H](CCCN=C(N)N)C(=O)N1CCC[C@H]1C(=O)N1C[C@@H](O)C[C@H]1C(=O)NCC(=O)N[C@@H](Cc1cccs1)C(=O)N[C@@H](CO)C(=O)N1Cc2ccccc2C[C@@H]1C(=O)N1Cc2ccccc2C[C@H]1C(=O)N[C@@H](CCCN=C(N)N)C(=O)O | 0.794
571 | – | NC(N)=NCCC[C@@H](N)C(=O)N[C@@H](CCCN=C(N)N)C(=O)N1CCC[C@H]1C(=O)N1C[C@@H](O)C[C@H]1C(=O)NCC(=O)N[C@@H](Cc1cccs1)C(=O)N[C@@H](CO)C(=O)N1Cc2ccccc2C[C@@H]1C(=O)N1Cc2ccccc2C[C@@H]1C(=O)N[C@@H](CCCN=C(N)N)C(=O)O | 2510
